pEC50, pIC50, pKi: −log10 of the molar value.
Legend:
[1] = Ability to displace [3H]CGP-39653 binding to N-methyl-D-aspartate glutamate receptor from rat forebrain
In short: (§1)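 Rat forebrain homogenates; displacement of [3H]kainic acid (kainate), [3H]AMPA (AMPA) or [3H]CGP39653 (NMDA) binding, tested up to 100 000 nM. Where an IC50 below 100 µM could be determined, runs were in triplicate. Values are given as mean IC50 ± standard error.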

[2] = molecular target: T1, Glutamate receptor ionotropic, AMPA (Rattus norvegicus, UniProt P19490+P19491+P19492+P19493); assay: Ability to displace [3H]AMPA binding to Ionotropic glutamate receptor AMPA from rat forebrain; in short: as §1
[3] = Ability to displace [3H]LY-341,495 binding to Group II Metabotropic glutamate receptor from rat forebrain
In short: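 Rat forebrain homogenates; displacement of the group II-selective radioligand [3H]LY341495. Where an IC50 below 100 µM could be determined, runs were in triplicate. Values are given as mean IC50 ± standard error.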

[4] = molecular target: T2, Metabotropic glutamate receptor 3 (Homo sapiens, UniProt Q14832); assay: Ability to displace [3H]LY-341,495 from recombinant human Metabotropic glutamate receptor 3 expressed in RGT cells.; type: cell-based
[5] = molecular target: Glutamate receptor ionotropic, kainate; assay: Ability to displace [3H]-KA binding to Ionotropic glutamate receptor kainate from rat forebrain; in short: as §1
[6] = molecular target: T3, Metabotropic glutamate receptor 2 (Homo sapiens, UniProt Q14416); assay: Ability to displace [3H]LY-341,495 from recombinant human Metabotropic glutamate receptor 2 subtypes expressed in RGT cells.; type: cell-based
T3 sequence (Q14416 whole entry): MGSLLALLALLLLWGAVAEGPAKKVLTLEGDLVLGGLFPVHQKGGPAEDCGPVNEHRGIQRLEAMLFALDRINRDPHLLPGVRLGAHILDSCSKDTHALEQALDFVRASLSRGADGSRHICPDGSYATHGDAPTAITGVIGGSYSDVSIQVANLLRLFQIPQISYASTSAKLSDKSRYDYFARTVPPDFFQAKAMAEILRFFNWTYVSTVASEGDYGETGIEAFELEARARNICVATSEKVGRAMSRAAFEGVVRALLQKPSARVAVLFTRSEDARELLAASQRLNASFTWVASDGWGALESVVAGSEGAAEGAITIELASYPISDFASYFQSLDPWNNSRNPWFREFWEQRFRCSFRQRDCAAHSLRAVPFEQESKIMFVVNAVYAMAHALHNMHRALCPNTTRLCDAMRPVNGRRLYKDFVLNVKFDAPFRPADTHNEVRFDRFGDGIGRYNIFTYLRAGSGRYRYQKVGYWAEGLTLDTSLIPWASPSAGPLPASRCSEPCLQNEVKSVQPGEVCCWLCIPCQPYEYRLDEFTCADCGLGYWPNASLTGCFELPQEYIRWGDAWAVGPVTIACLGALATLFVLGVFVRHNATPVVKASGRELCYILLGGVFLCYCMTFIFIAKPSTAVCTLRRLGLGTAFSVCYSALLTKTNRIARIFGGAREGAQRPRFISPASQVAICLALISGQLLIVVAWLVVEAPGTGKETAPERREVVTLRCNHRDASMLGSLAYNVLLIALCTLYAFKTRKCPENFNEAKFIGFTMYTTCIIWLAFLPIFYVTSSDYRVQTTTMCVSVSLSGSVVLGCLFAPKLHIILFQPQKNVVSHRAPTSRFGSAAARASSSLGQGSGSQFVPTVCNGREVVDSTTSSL

[7] = molecular target: T3, Metabotropic glutamate receptor 2; assay: Inhibition of forskolin stimulated cAMP production in RGT cells expressing recombinant human Metabotropic glutamate receptor 2; type: functional, cell-based
[8] = molecular target: Metabotropic glutamate receptor 4 (Homo sapiens, UniProt Q14833); assay: Inhibition of forskolin stimulated cAMP production in RGT cells expressing recombinant human mGluR4a; type: functional, cell-based
Chain of Metabotropic glutamate receptor 4 (Q14833 whole entry): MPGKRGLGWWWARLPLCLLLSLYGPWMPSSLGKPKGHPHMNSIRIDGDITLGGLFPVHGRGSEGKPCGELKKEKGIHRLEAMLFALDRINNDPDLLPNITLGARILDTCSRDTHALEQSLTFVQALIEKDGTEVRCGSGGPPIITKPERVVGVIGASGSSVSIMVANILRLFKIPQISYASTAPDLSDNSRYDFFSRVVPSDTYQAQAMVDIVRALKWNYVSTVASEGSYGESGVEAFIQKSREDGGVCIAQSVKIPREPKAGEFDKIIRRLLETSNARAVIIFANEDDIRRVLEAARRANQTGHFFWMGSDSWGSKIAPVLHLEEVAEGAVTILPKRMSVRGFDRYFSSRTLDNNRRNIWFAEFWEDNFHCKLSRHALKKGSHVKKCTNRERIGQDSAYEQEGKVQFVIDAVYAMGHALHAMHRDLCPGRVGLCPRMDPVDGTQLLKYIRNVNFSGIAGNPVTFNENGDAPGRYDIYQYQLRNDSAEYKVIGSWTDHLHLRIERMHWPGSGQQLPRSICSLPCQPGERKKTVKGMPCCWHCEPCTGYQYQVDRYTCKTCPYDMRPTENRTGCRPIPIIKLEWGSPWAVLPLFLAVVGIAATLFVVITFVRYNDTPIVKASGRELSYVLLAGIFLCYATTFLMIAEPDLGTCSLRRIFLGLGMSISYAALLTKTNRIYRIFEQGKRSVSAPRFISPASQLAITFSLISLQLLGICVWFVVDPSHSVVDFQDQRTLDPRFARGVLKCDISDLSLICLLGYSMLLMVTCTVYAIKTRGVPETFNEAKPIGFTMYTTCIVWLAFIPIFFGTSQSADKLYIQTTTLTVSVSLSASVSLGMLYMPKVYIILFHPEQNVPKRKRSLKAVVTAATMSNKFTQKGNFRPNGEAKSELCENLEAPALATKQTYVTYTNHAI
In short: (§2)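 AV12-664 (RGT) cells co-expressing the GLAST glutamate transporter and one recombinant human mGlu receptor (mGlu1a, mGlu4a, mGlu5a, mGlu6, mGlu7a or mGlu8). Second-messenger response measured; agonist and antagonist modes tested, typically up to 10 000–100 000 nM. EC50 and Emax reported.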

[9] = molecular target: Metabotropic glutamate receptor 8 (Homo sapiens, UniProt O00222); assay: Inhibition of forskolin stimulated cAMP production in RGT cells expressing recombinant human mGluR8; type: functional, cell-based; in short: as §2
[10] = molecular target: Metabotropic glutamate receptor 1 (Homo sapiens, UniProt Q13255); assay: […] in RGT cells expressing recombinant human mGluR1a; type: functional, cell-based; in short: as §2
Chain of Metabotropic glutamate receptor 1 (Q13255 whole entry): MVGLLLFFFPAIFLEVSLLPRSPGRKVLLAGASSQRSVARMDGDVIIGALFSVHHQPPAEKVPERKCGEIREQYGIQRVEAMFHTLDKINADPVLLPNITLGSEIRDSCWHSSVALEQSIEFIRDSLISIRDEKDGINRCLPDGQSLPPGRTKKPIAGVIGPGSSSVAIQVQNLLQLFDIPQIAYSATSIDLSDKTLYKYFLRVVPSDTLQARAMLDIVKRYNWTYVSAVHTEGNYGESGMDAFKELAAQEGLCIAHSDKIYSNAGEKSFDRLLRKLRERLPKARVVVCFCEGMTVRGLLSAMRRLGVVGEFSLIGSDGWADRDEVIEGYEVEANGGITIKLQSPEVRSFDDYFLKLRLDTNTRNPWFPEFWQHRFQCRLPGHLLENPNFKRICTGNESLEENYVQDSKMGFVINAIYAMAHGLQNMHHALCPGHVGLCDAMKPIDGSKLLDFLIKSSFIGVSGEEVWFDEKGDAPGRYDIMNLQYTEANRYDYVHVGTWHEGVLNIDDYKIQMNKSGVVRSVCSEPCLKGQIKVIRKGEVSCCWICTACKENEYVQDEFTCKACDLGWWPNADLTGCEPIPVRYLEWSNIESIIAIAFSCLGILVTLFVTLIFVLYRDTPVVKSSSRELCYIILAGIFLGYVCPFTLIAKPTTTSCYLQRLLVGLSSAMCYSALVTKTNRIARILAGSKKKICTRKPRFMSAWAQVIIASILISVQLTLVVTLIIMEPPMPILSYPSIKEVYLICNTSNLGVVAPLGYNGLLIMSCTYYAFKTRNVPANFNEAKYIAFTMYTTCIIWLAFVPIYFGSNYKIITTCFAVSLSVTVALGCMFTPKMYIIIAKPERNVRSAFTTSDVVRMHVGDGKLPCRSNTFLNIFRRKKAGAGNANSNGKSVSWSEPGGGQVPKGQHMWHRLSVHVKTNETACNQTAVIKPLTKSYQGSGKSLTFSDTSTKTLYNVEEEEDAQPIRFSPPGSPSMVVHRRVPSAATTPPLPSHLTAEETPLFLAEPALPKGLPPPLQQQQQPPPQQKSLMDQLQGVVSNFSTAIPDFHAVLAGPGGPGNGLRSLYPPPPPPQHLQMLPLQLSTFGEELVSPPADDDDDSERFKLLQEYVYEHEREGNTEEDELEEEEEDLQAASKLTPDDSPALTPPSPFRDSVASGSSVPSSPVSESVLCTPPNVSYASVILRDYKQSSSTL

[11] = molecular target: Metabotropic glutamate receptor 6 (Homo sapiens, UniProt O15303); assay: Inhibition of forskolin stimulated cAMP production in RGT cells expressing recombinant human mGluR6; type: functional, cell-based; in short: as §2
Chain of Metabotropic glutamate receptor 6 (O15303 whole entry): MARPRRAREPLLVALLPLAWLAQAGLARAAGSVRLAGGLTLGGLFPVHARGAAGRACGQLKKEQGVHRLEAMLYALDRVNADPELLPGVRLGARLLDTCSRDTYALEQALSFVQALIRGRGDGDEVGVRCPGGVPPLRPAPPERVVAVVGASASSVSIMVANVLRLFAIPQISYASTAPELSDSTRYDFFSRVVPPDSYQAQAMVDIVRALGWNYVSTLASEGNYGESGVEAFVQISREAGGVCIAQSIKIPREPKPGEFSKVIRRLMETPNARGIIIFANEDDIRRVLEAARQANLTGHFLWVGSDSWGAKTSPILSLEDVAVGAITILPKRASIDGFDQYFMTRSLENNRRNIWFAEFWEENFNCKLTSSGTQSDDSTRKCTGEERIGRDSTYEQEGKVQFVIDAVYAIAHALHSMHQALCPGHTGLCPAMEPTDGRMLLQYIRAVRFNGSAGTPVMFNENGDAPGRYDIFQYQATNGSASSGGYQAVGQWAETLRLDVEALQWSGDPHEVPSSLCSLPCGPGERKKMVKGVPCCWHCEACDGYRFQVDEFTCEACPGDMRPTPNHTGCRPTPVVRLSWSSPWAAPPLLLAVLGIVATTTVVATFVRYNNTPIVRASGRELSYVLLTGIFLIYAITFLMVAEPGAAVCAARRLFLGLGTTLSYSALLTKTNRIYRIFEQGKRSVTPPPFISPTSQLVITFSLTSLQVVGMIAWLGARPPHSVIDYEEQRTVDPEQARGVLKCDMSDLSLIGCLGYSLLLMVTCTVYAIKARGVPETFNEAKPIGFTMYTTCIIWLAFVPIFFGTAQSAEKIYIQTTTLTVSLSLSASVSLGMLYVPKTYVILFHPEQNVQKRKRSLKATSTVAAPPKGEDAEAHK

[12] = molecular target: Metabotropic glutamate receptor 7 (Homo sapiens, UniProt Q14831); assay: Inhibition of forskolin stimulated cAMP production in RGT cells expressing recombinant human mGluR7; type: functional, cell-based; in short: as §2
Chain of Metabotropic glutamate receptor 7 (Q14831 whole entry): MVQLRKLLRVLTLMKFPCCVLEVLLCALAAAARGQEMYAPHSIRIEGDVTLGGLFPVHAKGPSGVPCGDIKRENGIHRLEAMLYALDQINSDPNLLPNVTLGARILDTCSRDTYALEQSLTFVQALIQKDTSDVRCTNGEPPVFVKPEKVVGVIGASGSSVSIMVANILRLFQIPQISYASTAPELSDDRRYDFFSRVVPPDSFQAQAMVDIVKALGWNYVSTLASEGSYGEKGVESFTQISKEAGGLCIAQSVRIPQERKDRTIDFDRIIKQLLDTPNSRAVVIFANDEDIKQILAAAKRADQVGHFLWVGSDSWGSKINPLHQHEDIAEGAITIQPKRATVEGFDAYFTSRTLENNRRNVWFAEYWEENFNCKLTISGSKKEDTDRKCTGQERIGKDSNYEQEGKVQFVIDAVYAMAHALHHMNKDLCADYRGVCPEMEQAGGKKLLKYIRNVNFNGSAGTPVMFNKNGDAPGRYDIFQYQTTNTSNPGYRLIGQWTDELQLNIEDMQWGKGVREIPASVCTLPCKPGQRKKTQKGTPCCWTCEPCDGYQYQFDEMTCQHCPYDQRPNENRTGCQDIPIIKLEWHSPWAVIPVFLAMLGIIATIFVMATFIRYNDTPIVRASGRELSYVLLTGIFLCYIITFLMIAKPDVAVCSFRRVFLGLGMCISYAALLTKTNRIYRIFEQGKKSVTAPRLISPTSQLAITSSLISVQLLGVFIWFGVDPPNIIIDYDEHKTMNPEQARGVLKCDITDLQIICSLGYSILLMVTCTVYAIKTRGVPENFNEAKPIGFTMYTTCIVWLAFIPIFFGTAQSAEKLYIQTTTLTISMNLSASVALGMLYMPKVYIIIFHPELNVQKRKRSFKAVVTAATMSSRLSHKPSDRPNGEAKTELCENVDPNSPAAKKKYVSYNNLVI

[13] = molecular target: Metabotropic glutamate receptor 5 (Homo sapiens, UniProt P41594); assay: […] in RGT cells expressing recombinant human mGluR5a; type: functional, cell-based; in short: as §2
[14] = molecular target: T2, Metabotropic glutamate receptor 3; assay: Inhibition of forskolin stimulated cAMP production in RGT cells expressing recombinant human Metabotropic glutamate receptor 3; type: functional, cell-based
[15] = molecular target: T1, Glutamate receptor ionotropic, AMPA; assay: Binding affinity against Ionotropic glutamate receptor AMPA using [3H]AMPA as radioligand.; type: protein-complex assay; in short: as §1
Mus musculus [16] = assay: Effect on limbic seizures induced by ACPD in NIH Swiss mice 4 hr after systemic administration; type: functional; settings: Limbic system
In short: (§3)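 Male NIH Swiss mice received test agent ip 1, 2 or 4 h before unilateral intracerebral injection of (1S,3R)-ACPD (400 nmol). Controls received H2O ip before ic H2O or ACPD. Mice were watched after ACPD for limbic seizures (clonic forelimb contractions, rearing to a praying stance, loss of balance, falling). Scored as number seizing/number treated (n=10); ED50 calculated.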

Mus musculus [17] = assay: Effect on limbic seizures induced by ACPD in NIH Swiss mice 2 hr after systemic administration; type: functional; settings: Limbic system; in short: as §3
Mus musculus [18] = assay: Effect on limbic seizures induced by ACPD in NIH Swiss mice at 100 mg/kg dose 1 hr after systemic administration; type: functional, Limbic system; in short: as §3
Mus musculus [19] = assay: Effect on limbic seizures induced by ACPD in NIH Swiss mice 1 hr after systemic administration; type: functional; settings: Limbic system; in short: as §3
Mus musculus [20] = assay: Effect on limbic seizures induced by ACPD in NIH Swiss mice at 30 mg/kg dose 1 hr after systemic administration; type: functional, Limbic system; in short: as §3

pIC50 [1] | pIC50 [2] | pIC50 [3] | pKi [4] | pIC50 [5] | pKi [6] | pEC50 [7] | pEC50 [8] | pEC50 [9] | pEC50 [10] | pEC50 [11] | pEC50 [12] | pEC50 [13] | pEC50 [14] | pIC50 [15] | SMILES | ED50 (Mus musculus [16]) | ED50 (Mus musculus [17]) | No. of mice effected/No. of treated (Mus musculus [18]) | ED50 (Mus musculus [19]) | No. of mice effected/No. of treated (Mus musculus [20])
< 4.00 | < 4.00 | 7.58 | 8.03 | < 4.00 | 7.17 |  |  |  |  |  |  |  |  |  | N[C@@]1(C(=O)O)CS[C@H]2[C@H](C(=O)O)[C@H]21 (racemic) [LY-389795] |  |  |  |  | 
< 4.00 |  | 6.60 | 7.03 | < 4.00 | 7.13 | 7.95 | < 4.00 | 4.94 | < 4.00 | 5.52 | < 4.00 | < 4.00 | 7.42 | < 4.00 | N[C@@]1(C(=O)O)CC[C@H]2[C@H](C(=O)O)[C@H]21 [EGLUMETAD] |  |  |  |  | 
 |  | 6.10 | 6.77 |  | 6.09 |  |  |  |  |  |  |  |  |  | N[C@@]1(C(=O)O)CS[C@H]2[C@H](C(=O)O)[C@H]21 (stereo in doubt; (+)-10) [LY-389795] |  |  |  |  | 
 |  | 5.30 | 5.98 |  | 5.70 |  |  |  |  |  |  |  |  |  | N[C@@]1(C(=O)O)CO[C@H]2[C@H](C(=O)O)[C@H]21 (stereo in doubt; (+)-9) [LY-379268] |  |  |  |  | 
 |  | 7.54 | 7.84 |  | 7.44 |  |  |  |  |  |  |  |  |  | N[C@@]1(C(=O)O)CO[C@H]2[C@H](C(=O)O)[C@H]21 (racemic) [LY-379268] |  |  |  |  | 
< 4.00 | < 4.00 | 7.82 | 8.24 | < 4.00 | 7.85 | 8.57 | 4.68 | 5.77 | < 4.00 | 6.40 | < 4.00 | < 4.00 | 8.34 |  | N[C@@]1(C(=O)O)CO[C@H]2[C@H](C(=O)O)[C@H]21 (stereo in doubt; (-)-9) [LY-379268] | 26 mg/kg | 6 mg/kg | 10 | 19 mg/kg | 10
 |  | 8.08 | 8.33 |  | 7.39 | 8.41 | < 4.00 | 5.13 | < 4.00 | 5.61 | < 4.00 | < 4.00 | 8.12 |  | N[C@@]1(C(=O)O)CS[C@H]2[C@H](C(=O)O)[C@H]21 (stereo in doubt; (-)-10) [LY-389795] | 14 mg/kg | 15 mg/kg | 10 | 14 mg/kg | 10

Source: ChEMBL document CHEMBL1132607, “Synthesis, pharmacological characterization, and molecular modeling of heterobicyclic amino acids related to (+)-2-aminobicyclo[3.1.0] hexane-2,6-dicarboxylic acid (LY354740): identification of two new potent, selective, and systemically active agonists for group II metabotropic glutamate receptors” (J Med Chem, 1999)
